Data set [1] deals with HepG2. Put plainly: Cytotoxicity against human HepG2 cells overexpressing EGFP-CYP3A4 assessed as reduction in cell viability at 15 uM measured after 24 hrs by propidium iodide staining based flow cytometry. It is filed as functional. In short, it runs like this: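 HepG2 stably transfected (G418 0.5 mg/mL, four weeks; plasmid confirmed by PCR) with pcDNA3-CYP3A4-EGFP or empty vector, 0.1 × 10^6 per well, adhered overnight; 15 μM compound 24 h. Propidium iodide staining and flow cytometry; specific cell death relative to control. Three independent experiments.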

The subject of data set [2] is CEM. Put plainly: Inhibition of P-gp in vincristine-resistant human CEM cells at 0.1 to 1 uM using calcein-AM as substrate preincubated for 30 mins followed by compound washout and subsequent substrate addition measured after 60 mins by flow cytometric analysis. It is filed as cell-based. The following applies: dose 0.1-1 µM.
Data set [3] concerns CCRF-CEM. Put plainly: Effect on P-gp expression in vincristine-resistant human CEM cells at 1 uM measured after 1.5 hrs by immunostaining based flow cytometry. It is filed as functional, cell-based. In short, it runs like this:
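VCR-R CEM, 2 × 10^4 cells, 1 μM compound 1.5 h at 37 °C; washed in ice-cold 1% BSA/PBS, stained 30 min at 4 °C in dark with FITC anti-human P-gp, isotype control for background; flow cytometry, gMFI normalized to DMSO. Three independent experiments.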
In general terms: Flow cytometry measures light scatter and fluorescence of single cells or particles in a stream.

Data set [4] concerns CEM. Put plainly: Inhibition of P-gp in vincristine-resistant human CEM cells assessed as potentiation of vincristine-induced apoptosis 1 uM measured after 48 hrs by propidium iodide staining based flow cytometry. It is filed as cell-based. The method in brief: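 VCR-R CEM, 0.125 × 10^6 per well, rested 4 h, then incubated 48 h with increasing vincristine with or without 1 μM compound; apoptosis by propidium iodide staining and flow cytometry. Three independent experiments.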

Data set [5] concerns CEM. Put plainly: Effect on AKT phosphorylation at Ser473 residue in vincristine-resistant human CEM cells at 5 uM measured after 24 hrs by Western blot analysis. It is filed as cell-based. In short, it runs like this: (§1)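 VCR-R CEM cells, 2 × 10^6 per well, seeded 4 h before 5 μM compound or DMSO for 24 h; RIPA lysis, SDS-PAGE, PVDF blotting, chemiluminescence. Probed for p-Akt (Ser473), total Akt, PARP, Bcl-xL, Mcl-1; stain-free total protein as loading control.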

The subject of data set [6] is CCRF-CEM. The data set is described as follows: Effect on Bcl-XL expression in vincristine-resistant human CEM cells at 5 uM measured after 24 hrs by Western blot analysis. It is filed as functional, cell-based. The method in brief:
as §1

The test system of data set [7] is CCRF-CEM. Put plainly: Effect on MCL1 expression in vincristine-resistant human CEM cells at 5 uM measured after 24 hrs by Western blot analysis. It is filed as functional, cell-based. The method in brief: as §1
In general terms: Immunoblotting shows a protein as a band on a membrane.

Data set [8] deals with CCRF-CEM. Put plainly: Induction of apoptosis in vincristine-resistant human CEM cells assessed as increase in PARP cleavage at 5 uM measured after 24 hrs by Western blot analysis. It is filed as functional, cell-based. In short, it runs like this: as §1
Data set [9] deals with CCRF-CEM. Put plainly: Induction of mitochondrial membrane disruption in vincristine-resistant human CEM cells at 5 uM measured after 24 hrs by JC-1 dye based flow cytometric analysis. It is filed as functional, cell-based. In short, it runs like this:
(§2)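 Cells (HepG2 adhered overnight; VCR-R CEM seeded 4 h before) treated with DMSO or 5 μM for 24 h; JC-1 (1 μg/mL) 1 h before harvest, PBS wash, flow cytometry; green shift read as loss of ΔΨm. CCCP (100 μM, 1 h) positive control; elacridar (5 μM) present for CEM staining.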

In data set [10] the test system is HepG2. The data set is described as follows: Induction of apoptosis in human HepG2 cells assessed as increase in PARP cleavage at 5 uM measured after 24 hrs by Western blot analysis. It is filed as functional, cell-based. In short, it runs like this: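 HepG2, 0.5 × 10^6 per well, adhered overnight, then DMSO or 5 μM compound; RIPA lysates immunoblotted by SDS-PAGE/PVDF with chemiluminescent detection.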

Data set [11] concerns HepG2. Put plainly: Induction of mitochondrial membrane disruption in human HepG2 cells at 5 uM measured after 24 hrs by JC-1 dye based flow cytometric analysis. It is filed as functional, cell-based. In short, it runs like this:
as §2

For data set [12], the system named is HepaRG. The data set is described as follows: Cytotoxicity against human HepaRG cells overexpressing EGFP-CYP3A4 assessed as reduction in cell viability at 10 uM measured after 24 hrs by propidium iodide staining based flow cytometry. It is filed as ADME. In short, it runs like this:
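HepaRG cells, differentiated, transiently transfected with pcDNA3-CYP3A4-EGFP or empty vector 16 h before stimulation; 10 μM compound for 24 h. Propidium iodide (5 μg/mL in PBS) staining, flow cytometry without FSC/SSC gating; specific cell death = % dead (treated) − % dead (control). Three independent experiments.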

The subject of data set [13] is HepaRG. The data set is described as follows: Cytotoxicity against human HepaRG cells assessed as reduction in cell viability at 10 uM measured after 24 hrs by Celltiter-blue cell viability assay. It is filed as cell-based. The method in brief:
(§3)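 Differentiated HepaRG cells (Maintenance/Metabolism medium) exposed 24 h to 10 or 20 μM compound; viability by CellTiter-Blue, normalized to vehicle control. Means ± SEM of three independent experiments.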
A general note: Alamar Blue is a resazurin reagent that responds to reducing activity.

The test system of data set [14] is HUVEC. The data set is described as follows: Cytotoxicity against HUVEC assessed as reduction in cell viability at 1 to 10 uM measured after 24 hrs by Celltiter-blue cell viability assay. It is filed as cell-based. The following applies: human, dose 1-10 µM. The method in brief:
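HUVECs seeded, adhered overnight, exposed 24 h to 1, 5 and 10 μM; CellTiter-Blue viability normalized to vehicle control; three independent experiments.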

Data set [15] in a line: Cytotoxicity against human PBMC assessed as reduction in cell viability at 1 to 10 uM measured after 48 hrs by propidium iodide staining based flow cytometry.
Data set [16] has as its system HepaRG. The data set is described as follows: Cytotoxicity against human HepaRG cells assessed as reduction in cell viability at 20 uM measured after 24 hrs by Celltiter-blue cell viability assay. It is filed as cell-based. In short, it runs like this:
as §3

Activity calls are given as the source filed them. No cut-off for these calls is given here.

In the case of `COc1cc2c(cc1OC)[C@@H](Cc1ccc(Oc3cc(C[C@@H]4c5cc(OC)c(OC)cc5CCN4C)ccc3O)cc1)N(C)CC2`, in [1], the result was Active.

On to `COc1cc2c3cc1Oc1c(OC)c(OC)cc4c1[C@@H](Cc1ccc(O)c(c1)Oc1ccc(cc1)C[C@@H]3N(C)CC2)N(C)CC4`, for which the result in data set [1] was Active.

Take `COc1cc2c3cc1Oc1c(OC)c(OC)cc4c1C(Cc1ccc(Cl)c(c1)Oc1ccc(cc1)CC3N(C)CC2)N(C)CC4` (mixture of isomers): the outcome in data set [1], in data set [8] and in [9] was Active. Besides, the inhibition entry in [2] and in data set [4] was “Active” each time. Further, the result in [3], in data set [5], in data set [6], in data set [7], in [10] and in [11] was inactive.

Regarding `COc1cc2c3cc1Oc1c(OC)c(OC)cc4c1C(Cc1ccc(Cl)c(c1)Oc1ccc(cc1)CC3N(C)CC2)N(C)CC4` (racemic) [listing 1 of 2 here], in data set [12], the Activity entry was “Toxic”.

As for `COc1cc2c3cc1Oc1c(OC)c(OC)cc4c1C(CCCCOc1ccc(cc1)CC3N(C)CC2)N(C)CC4` (racemic) [listing 1 of 2 here], the Activity entry in data set [12] is listed as “Toxic”.

`COc1cc2c3cc1Oc1c(OC)c(OC)cc4c1C(CCCCOc1ccc(cc1)CC3N(C)CC2)N(C)CC4` (racemic) [listing 2 of 2 here]: the outcome in data set [1] was Active. The inhibition entry in data set [2] and in data set [4] was “inactive” throughout. Moreover, the outcome in data set [3], in data set [5], in [6], in [7], in data set [9] and in data set [10] was inactive. In addition, in data set [11], the outcome was inactive.

In the case of `COc1cc2c3cc1Oc1c(OC)c(OC)cc4c1C(Cc1ccc(Cl)c(c1)Oc1ccc(cc1)CC3N(C)CC2)N(C)CC4` (racemic) [listing 2 of 2 here], the outcome in data set [1] was Active. Also, the inhibition result in data set [2] and in data set [4] was “Active” each time. Further, the result in data set [3], in [5], in data set [6], in data set [7], in [9] and in data set [10] was inactive. Also, in [11], the result was inactive.

Regarding `COc1cc2c3cc1Oc1c(OC)c(OC)cc4c1C(Cc1cccc(c1)Oc1ccc(cc1)CC3N(C)CC2)N(C)CC4` (racemic; form 1) [listing 1 of 2 here], the Activity result in data set [13] was “Toxic”.

Turning to `COc1cc2c3cc1Oc1c(OC)c(OC)cc4c1C(Cc1cc(cs1)Oc1ccc(cc1)CC3N(C)CC2)N(C)CC4` (racemic; form 1), the Activity result in data set [14] and in [15] was “Toxic” in each case.

With `COc1cc2c3cc1Oc1c(OC)c(OC)cc4c1C(Cc1ccc(OC(F)(F)F)c(c1)Oc1ccc(cc1)CC3N(C)CC2)N(C)CC4` (racemic; form 1), the result in data set [1], in data set [8] and in data set [9] was Active. The inhibition entry in data set [2] and in data set [4] was “Active” in each case. The outcome in data set [3], in data set [5], in [6], in data set [7], in data set [10] and in data set [11] was inactive.

As for `COc1cc2c3cc1Oc1c(OC)c(OC)cc4c1C(Cc1cccc(c1)Oc1ccc(cc1)CC3N(C)CC2)N(C)CC4` (racemic; form 1) [listing 2 of 2 here], the result in [1] and in [8] was Active. For the same compound, the inhibition entry in data set [2] and in data set [4] was “Active” each time. Further, the outcome in data set [3], in data set [5], in data set [6], in data set [7], in data set [9] and in [10] was inactive. Further, the result in [11] was inactive.

`COc1cc2c3cc1Oc1c(OC)c(OC)cc4c1C(Cc1cccc(c1)Oc1ccc(cc1)CC3N(C)CC2)N(C)CC4` (racemic; form 2) [listing 1 of 2 here]: the Activity result in [16] and in data set [12] was “Toxic” each time.

In the case of `COc1cc2c3cc1Oc1c(OC)c(OC)cc4c1C(Cc1ccc(OC(F)(F)F)c(c1)Oc1ccc(cc1)CC3N(C)CC2)N(C)CC4` (racemic; form 2), the Activity result in [12] is “Toxic”.

For the compound `COc1cc2c3cc1Oc1c(OC)c(OC)cc4c1C(Cc1cc(cs1)Oc1ccc(cc1)CC3N(C)CC2)N(C)CC4` (racemic; form 2) [listing 1 of 2 here], the Activity entry in [13], in [16] and in data set [12] was “Toxic” throughout.

Take `COc1cc2c3cc1Oc1c(OC)c(OC)cc4c1C(Cc1cc(cs1)Oc1ccc(cc1)CC3N(C)CC2)N(C)CC4` (racemic; form 2) [listing 2 of 2 here]: in [1], the result was Active. Further, the inhibition entry in data set [2] and in data set [4] was “Active” throughout. Also, the outcome in [3], in data set [5], in data set [6], in data set [7], in [9] and in data set [10] was inactive. In addition, the outcome in [11] was inactive.

Regarding `COc1cc2c3cc1Oc1c(OC)c(OC)cc4c1C(Cc1cccc(c1)Oc1ccc(cc1)CC3N(C)CC2)N(C)CC4` (racemic; form 2) [listing 2 of 2 here], the outcome in [1] and in data set [9] was Active. Besides, the inhibition entry in data set [2] and in data set [4] was “Active” throughout. The result in data set [3], in data set [5], in [6], in data set [7], in data set [10] and in data set [11] was inactive.

For `COc1cc2c3cc1Oc1c(OC)c(OC)cc4c1C(CCCCOc1ccc(cc1)CC3N(C)CC2)N(C)CC4` (single isomer, unassigned; diastereomer 2) [listing 1 of 2 here], the Activity result in data set [13] and in data set [16] was “Toxic” each time.

On to `COc1cc2c3cc1Oc1c(OC)c(OC)cc4c1C(CCCCOc1ccc(cc1)CC3N(C)CC2)N(C)CC4` (single isomer, unassigned; diastereomer 2) [listing 2 of 2 here], for which the result in [1] was Active. The inhibition entry in [2] and in data set [4] was “inactive” each time. The result in data set [3], in [5], in data set [6], in [7], in [9] and in [10] was inactive. Moreover, the outcome in [11] was inactive.

These data come from ChEMBL document CHEMBL4765449, “Synthesis, biological evaluation and toxicity of novel tetrandrine analogues” (Eur J Med Chem, 2020).
